≈ marks a conversion by molar mass, not a printed value.
How the values were obtained:
Type in all cases: functional
[1] = system: Pseudomonas aeruginosa; test: Antibacterial activity against Pseudomonas aeruginosa by broth dilution method
Outline: (§1)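 Broth microdilution MIC per CLSI reference method; twofold serial dilutions in cation-adjusted Mueller-Hinton broth. […] Endpoint read by OD600 and confirmed visually.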

[2] = system: Burkholderia cepacia; test: Antibacterial activity against Burkholderia cepacia clinical isolates by broth dilution method
[3] = system: Stenotrophomonas maltophilia; test: Antibacterial activity against Stenotrophomonas maltophilia by broth dilution method
[4] = system: Achromobacter xylosoxidans; test: Antibacterial activity against Alcaligenes xylosoxidans by broth dilution method
[5] = system: Staphylococcus aureus; test: Antibacterial activity against methicillin-resistant Staphylococcus aureus by broth dilution method; outline: as §1
[6] = system: Staphylococcus aureus; test: Antibacterial activity against methicillin-sensitive Staphylococcus aureus by broth dilution method
[7] = system: Pseudomonas aeruginosa; test: Antibacterial activity against Pseudomonas aeruginosa PA1054 assessed as inhibition of biofilm formation by microtiter plate reader assay
Outline: (§2)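 Biofilms of cystic fibrosis P. aeruginosa isolates were grown and tested by a previously described method. The endpoint was the biofilm inhibitory concentration, the drug level that prevents biofilm cell growth, compared against planktonic broth-microdilution MICs.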

[8] = system: Pseudomonas aeruginosa; test: Antibacterial activity against Pseudomonas aeruginosa PA1042 assessed as inhibition of biofilm formation by microtiter plate reader assay; outline: as §2
[9] = system: Pseudomonas aeruginosa; test: Antibacterial activity against Pseudomonas aeruginosa PA5063 assessed as inhibition of biofilm formation by microtiter plate reader assay; outline: as §2
[10] = system: Pseudomonas aeruginosa; test: Antibacterial activity against Pseudomonas aeruginosa PA1054 by broth dilution method; outline: as §1
[11] = system: Pseudomonas aeruginosa; test: Antibacterial activity against Pseudomonas aeruginosa PA1042 by broth dilution method; outline: as §1
[12] = system: Pseudomonas aeruginosa; test: Antibacterial activity against Pseudomonas aeruginosa PA5063 by broth dilution method; outline: as §1
[13] = system: Pseudomonas aeruginosa; test: Antibacterial activity against Pseudomonas aeruginosa ATCC 27853 by broth dilution method; outline: as §1
[14] = system: Pseudomonas aeruginosa; test: Antibacterial activity against Pseudomonas aeruginosa PA5043 by broth dilution method; outline: as §1
[15] = system: Pseudomonas aeruginosa; test: Antibacterial activity against Pseudomonas aeruginosa PA5043 assessed as inhibition of biofilm formation by microtiter plate reader assay; outline: as §2
[16] = system: Pseudomonas aeruginosa; test: Antibacterial activity against Pseudomonas aeruginosa ATCC 27853 assessed as inhibition of biofilm formation by microtiter plate reader assay

Row | Compound | MIC50 [1] [µg/mL] | MIC90 [1] [µg/mL] | MIC50 [3] [µg/mL] | MIC90 [3] [µg/mL] | MIC50 [4] [µg/mL] | MIC90 [4] [µg/mL] | MIC50 [5] [µg/mL] | MIC90 [5] [µg/mL] | MIC50 [6] [µg/mL] | MIC90 [6] [µg/mL] | further results
1 | NCC[C@H](O)C(=O)N[C@@H]1C[C@H](N)[C@@H](O[C@H]2O[C@H](CN)[C@@H](O)[C@H](O)[C@H]2O)[C@H](O)[C@H]1O[C@H]1O[C@H](CO)[C@@H](O)[C@H](N)[C@H]1O [AMIKACIN] | 16 (≈ 27.3 µM) | > 128 | 128 (≈ 219 µM) | > 128 | > 128 | > 128 | 8 (≈ 13.7 µM) | 16 (≈ 27.3 µM) | 1 (≈ 1.71 µM) | 4 (≈ 6.83 µM) | MIC50 [2]: 128 µg/mL (≈ 219 µM); MIC90 [2]: > 128 µg/mL; BBC [7]: 4 µg/mL; MIC ([7]; Pseudomonas aeruginosa, PA1054): 1 µg/mL (≈ 1.71 µM); BBC [8]: 8 µg/mL; BBC [9]: 16 µg/mL; MIC [10]: 1 µg/mL (≈ 1.71 µM); MIC [11]: 4 µg/mL (≈ 6.83 µM); MIC [12]: 2 µg/mL (≈ 3.42 µM); MIC [13]: 2 µg/mL (≈ 3.42 µM); MIC [14]: 64 µg/mL (≈ 109 µM); BBC [15]: 64 µg/mL; BBC [16]: 8 µg/mL
2 | O=C(O)c1cn(C2CC2)c2cc(N3CCNCC3)c(F)cc2c1=O [CIPROFLOXACIN] | 1 (≈ 3.02 µM) | 8 (≈ 24.1 µM) | 4 (≈ 12.1 µM) | 16 (≈ 48.3 µM) | 4 (≈ 12.1 µM) | 16 (≈ 48.3 µM) | 16 (≈ 48.3 µM) | > 32 | 0.125 (≈ 0.377 µM) | 0.5 (≈ 1.51 µM) | 

— ChEMBL document CHEMBL1212734, “In vitro pharmacodynamics of levofloxacin and other aerosolized antibiotics under multiple conditions relevant to chronic pulmonary infection in cystic fibrosis” (2010)
